Reference: ChEMBL document CHEMBL1129275, “Synthesis and in vitro and in vivo characteristics of an iodinated analogue of the beta-adrenoceptor antagonist carazolol” (J Med Chem, 1996)

Columns and labels:
Conditions in all cases: in vivo
Oryctolagus cuniculus [1] = experiment: Biodistribution pattern of [123I]- ligand was evaluated in intestine of anesthetized rabbit after Intravenous injection of 50 uCi after 2 hr; type: ADME, organism-based
Outline: (§1)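 Male New Zealand white rabbits, 2.5–3.5 kg, anesthetized with 5 mg/kg xylazine plus 30 mg/kg ketamine im. Each received 50 uCi radioligand (specific activity > 5000 Ci/mmol) iv via ear vein. Animals were killed with 200 mg/kg pentobarbital im at the set time. Blood was drawn by intracardiac puncture and organs weighed. Gamma counting was decay-corrected, expressed as %ID x kg body weight/g tissue, mean ± SEM, n = 3/time point.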

Oryctolagus cuniculus [2] = experiment: Biodistribution pattern of [123I]- ligand was evaluated in left atrial muscle of anesthetized rabbit after Intravenous injection of 50 uCi after 2 hr; type: ADME, organism-based, Muscle tissue; outline: as §1
Oryctolagus cuniculus [3] = experiment: Biodistribution pattern of [123I]- ligand was evaluated in left ventricular muscle of anesthetized rabbit after Intravenous injection of 50 uCi after 2 hr; type: ADME, organism-based, Muscle tissue; outline: as §1
Oryctolagus cuniculus [4] = experiment: Biodistribution pattern of [123I]- ligand was evaluated in right atrial muscle of anesthetized rabbit after Intravenous injection of 50 uCi after 2 hr; type: ADME, organism-based, Muscle tissue
Outline: (§2)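 Male New Zealand white rabbits (2.5–3.5 kg), anesthetized with xylazine 5 mg/kg plus ketamine 30 mg/kg im, given 50 µCi radioligand (specific activity >5000 Ci/mmol) iv via ear vein. Euthanized at set times by pentobarbital 200 mg/kg im, n = 3/time point. Organs removed and weighed, gamma-counted, decay/weight corrected; expressed as % ID x kg body weight/g tissue, mean ± SEM.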

Oryctolagus cuniculus [5] = experiment: Biodistribution pattern of [123I]- ligand was evaluated in right ventricular muscle of anesthetized rabbit after Intravenous injection of 50 uCi after 2 hr; type: ADME, organism-based, Muscle tissue; outline: as §2
Oryctolagus cuniculus [6] = experiment: Cerebral biodistribution pattern of [123I]- ligand was evaluated in striatum of anesthetized rabbit after Intravenous injection of 50 uCi after 2 hr; type: ADME, organism-based; outline: as §2
Oryctolagus cuniculus [7] = experiment: Cerebral biodistribution pattern of [123I]- ligand was evaluated in thalamus of anesthetized rabbit after Intravenous injection of 50 uCi after 2 hr; type: ADME, organism-based; outline: as §2
Oryctolagus cuniculus [8] = experiment: Biodistribution pattern of [123I]- ligand was evaluated in muscle of anesthetized rabbit after Intravenous injection of 50 uCi after 2 hr; type: ADME, organism-based, Muscle tissue; outline: as §1
Oryctolagus cuniculus [9] = experiment: Cerebral biodistribution pattern of [123I]- ligand was evaluated in frontal cortex of anesthetized rabbit after Intravenous injection of 50 uCi after 2 hr; type: ADME, organism-based; outline: as §2
Oryctolagus cuniculus [10] = experiment: Cerebral biodistribution pattern of [123I]- ligand was evaluated in hypothalamus of anesthetized rabbit after Intravenous injection of 50 uCi after 2 hr; type: ADME, organism-based; outline: as §2
Oryctolagus cuniculus [11] = experiment: […] biodistribution pattern of [123I]- ligand was evaluated in kidney of anesthetized rabbit after Intravenous injection of 50 uCi after 2 hr; type: ADME, organism-based; outline: as §2
Oryctolagus cuniculus [12] = experiment: Cerebral biodistribution pattern of [123I]- ligand was evaluated in pituitary gland of anesthetized rabbit after Intravenous injection of 50 uCi after 2 hr; type: ADME, organism-based; outline: as §2
Oryctolagus cuniculus [13] = experiment: Biodistribution pattern of [123I]- ligand was evaluated in blood of anesthetized rabbit after Intravenous injection of 50 uCi after 2 hr; type: ADME, organism-based; outline: as §1
Oryctolagus cuniculus [14] = experiment: Biodistribution pattern of [123I]- ligand was evaluated in fat of anesthetized rabbit after Intravenous injection of 50 uCi after 2 hr; type: ADME, organism-based, Adipose tissue; outline: as §1
Oryctolagus cuniculus [15] = experiment: Biodistribution pattern of [123I]- ligand was evaluated in spleen of anesthetized rabbit after Intravenous injection of 50 uCi after 2 hr; type: ADME, organism-based; outline: as §2
Oryctolagus cuniculus [16] = experiment: Biodistribution pattern of [123I]- ligand was evaluated in liver of anesthetized rabbit after Intravenous injection of 50 uCi after 2 hr; type: ADME, organism-based; outline: as §1
Oryctolagus cuniculus [17] = experiment: Biodistribution pattern of [123I]- ligand was evaluated in lung of anesthetized rabbit after Intravenous injection of 50 uCi after 2 hr; type: ADME, organism-based; outline: as §1
Oryctolagus cuniculus [18] = experiment: Cerebral biodistribution pattern of [123I]- ligand was evaluated in cerebellum of anesthetized rabbit after Intravenous injection of 50 uCi after 2 hr; type: ADME, organism-based; outline: as §2

SMILES	ID x kg of body weight/g of tissue (Oryctolagus cuniculus [1])	ID x kg of body weight/g of tissue (Oryctolagus cuniculus [2])	ID x kg of body weight/g of tissue (Oryctolagus cuniculus [3])	ID x kg of body weight/g of tissue (Oryctolagus cuniculus [4])	ID x kg of body weight/g of tissue (Oryctolagus cuniculus [5])	ID x kg of body weight/g of tissue (Oryctolagus cuniculus [6])	ID x kg of body weight/g of tissue (Oryctolagus cuniculus [7])	ID x kg of body weight/g of tissue (Oryctolagus cuniculus [8])	ID x kg of body weight/g of tissue (Oryctolagus cuniculus [9])	ID x kg of body weight/g of tissue (Oryctolagus cuniculus [10])	ID x kg of body weight/g of tissue (Oryctolagus cuniculus [11])	ID x kg of body weight/g of tissue (Oryctolagus cuniculus [12])	ID x kg of body weight/g of tissue (Oryctolagus cuniculus [13])	ID x kg of body weight/g of tissue (Oryctolagus cuniculus [14])	ID x kg of body weight/g of tissue (Oryctolagus cuniculus [15])	ID x kg of body weight/g of tissue (Oryctolagus cuniculus [16])	ID x kg of body weight/g of tissue (Oryctolagus cuniculus [17])	ID x kg of body weight/g of tissue (Oryctolagus cuniculus [18])
CC(C)(C)NCC(O)COc1cccc2[nH]c(=O)[nH]c12 (stereo not given) [CGP-12177]	0.46%	< 0.05%	< 0.08%	< 0.05%	< 0.08%	0.08%	0.06%	< 0.03%	0.1%	0.06%	0.09%	0.07%	0.01%	0.04%	0.12%	0.1%	< 0.8%	0.17%
CC(C)NCC(O)COc1cccc2ccccc12 (stereo not given) [PROPRANOLOL]	0.29%	< 0.07%	< 0.09%	< 0.07%	< 0.09%	< 0.04%	0.04%	< 0.03%	< 0.05%	0.04%	0.1%	0.06%	0.01%	0.04%	0.1%	0.1%		< 0.04%
